Data taken from ChEMBL document CHEMBL1154842, “Synthesis, radiolabeling, and biological evaluation of (R)- and (S)-2-amino-3-[(18)F]fluoro-2-methylpropanoic acid (FAMP) and (R)- and (S)-3-[(18)F]fluoro-2-methyl-2-N-(methylamino)propanoic acid (NMeFAMP) as potential PET radioligands for imaging brain tumors” (J Med Chem, 2010).

Experiments:
[1] = system: Blood; assay: Biodistribution in blood of Fischer 344 rat bearing rat 9L cells at 20 uCi, iv after 15 mins; assay type: ADME, organism-based; conditions: in vivo, 0.25 h
Summary of the method: (§1)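 Male Fischer 344 rats (200–250 g) carrying intracranial 9L gliosarcoma (5×10^4 cells implanted stereotactically, 10–12 days growth), under ketamine:xylazine anaesthesia. About 20 μCi tracer in 0.5 mL sterile saline given via tail-vein catheter. Groups of 4–5 were killed by intracardiac KCl at 15 (NMeFAMP only), 30, 60 or 120 min. Tissues were weighed and gamma-counted, decay-corrected, and reported as %ID/g, mean ± SD.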

[2] = system: Spleen; assay: Biodistribution in spleen of Fischer 344 rat bearing rat 9L cells at 20 uCi, iv after 30 mins; assay type: ADME, organism-based; conditions: in vivo, 0.5 h; summary of the method: as §1
[3] = Biodistribution in testis of Fischer 344 rat bearing rat 9L cells at 20 uCi, iv after 60 mins; assay type: ADME, organism-based; conditions: in vivo, 1 h; summary of the method: as §1
[4] = system: Pancreas; assay: Biodistribution in pancreas of Fischer 344 rat bearing rat 9L cells at 20 uCi, iv after 30 mins; assay type: ADME, organism-based; conditions: in vivo, 0.5 h; summary of the method: as §1
[5] = system: Liver; assay: Biodistribution in liver of Fischer 344 rat bearing rat 9L cells at 20 uCi, iv after 30 mins; assay type: ADME, organism-based; conditions: in vivo, 0.5 h; summary of the method: as §1
[6] = system: Muscle tissue; assay: Biodistribution in muscle of Fischer 344 rat bearing rat 9L cells at 20 uCi, iv after 120 mins; assay type: ADME, organism-based; conditions: in vivo, 2 h; summary of the method: as §1
[7] = Biodistribution in testis of Fischer 344 rat bearing rat 9L cells at 20 uCi, iv after 15 mins; assay type: ADME, organism-based; conditions: in vivo, 0.25 h; summary of the method: as §1
[8] = system: Lung; assay: Biodistribution in lung of Fischer 344 rat bearing rat 9L cells at 20 uCi, iv after 30 mins; assay type: ADME, organism-based; conditions: in vivo, 0.5 h; summary of the method: as §1
[9] = system: Spleen; assay: Biodistribution in spleen of Fischer 344 rat bearing rat 9L cells at 20 uCi, iv after 15 mins; assay type: ADME, organism-based; conditions: in vivo, 0.25 h; summary of the method: as §1
[10] = system: Heart; assay: Biodistribution in heart of Fischer 344 rat bearing rat 9L cells at 20 uCi, iv after 120 mins; assay type: ADME, organism-based; conditions: in vivo, 2 h; summary of the method: as §1
[11] = system: Pancreas; assay: Biodistribution in pancreas of Fischer 344 rat bearing rat 9L cells at 20 uCi, iv after 120 mins; assay type: ADME, organism-based; conditions: in vivo, 2 h; summary of the method: as §1
[12] = system: Muscle tissue; assay: Biodistribution in muscle of Fischer 344 rat bearing rat 9L cells at 20 uCi, iv after 30 mins; assay type: ADME, organism-based; conditions: in vivo, 0.5 h; summary of the method: as §1
[13] = system: Bone; assay: Biodistribution in bone of Fischer 344 rat bearing rat 9L cells at 20 uCi, iv after 30 mins; assay type: ADME, organism-based, Bone element; conditions: in vivo, 0.5 h; summary of the method: as §1
[14] = system: Kidney; assay: Biodistribution in kidney of Fischer 344 rat bearing rat 9L cells at 20 uCi, iv after 120 mins; assay type: ADME, organism-based; conditions: in vivo, 2 h; summary of the method: as §1
[15] = Ratio of drug level from tumor to brain of Fischer 344 rat bearing rat 9L cells at 20 uCi, iv after 60 mins; conditions: in vivo, 1 h
[16] = system: Bone; assay: Biodistribution in bone of Fischer 344 rat bearing rat 9L cells at 20 uCi, iv after 120 mins; assay type: ADME, organism-based, Bone element; conditions: in vivo, 2 h; summary of the method: as §1
[17] = system: Liver; assay: Biodistribution in liver of Fischer 344 rat bearing rat 9L cells at 20 uCi, iv after 120 mins; assay type: ADME, organism-based; conditions: in vivo, 2 h; summary of the method: as §1
[18] = system: Blood; assay: Biodistribution in blood of Fischer 344 rat bearing rat 9L cells at 20 uCi, iv after 120 mins; assay type: ADME, organism-based; conditions: in vivo, 2 h; summary of the method: as §1
[19] = system: Bone; assay: Biodistribution in bone of Fischer 344 rat bearing rat 9L cells at 20 uCi, iv after 60 mins; assay type: ADME, organism-based, Bone element; conditions: in vivo, 1 h; summary of the method: as §1
[20] = system: Liver; assay: Biodistribution in liver of Fischer 344 rat bearing rat 9L cells at 20 uCi, iv after 60 mins; assay type: ADME, organism-based; conditions: in vivo, 1 h; summary of the method: as §1
[21] = Biodistribution in testis of Fischer 344 rat bearing rat 9L cells at 20 uCi, iv after 30 mins; assay type: ADME, organism-based; conditions: in vivo, 0.5 h; summary of the method: as §1
[22] = system: Blood; assay: Biodistribution in blood of Fischer 344 rat bearing rat 9L cells at 20 uCi, iv after 60 mins; assay type: ADME, organism-based; conditions: in vivo, 1 h; summary of the method: as §1
[23] = system: Lung; assay: Biodistribution in lung of Fischer 344 rat bearing rat 9L cells at 20 uCi, iv after 60 mins; assay type: ADME, organism-based; conditions: in vivo, 1 h; summary of the method: as §1
[24] = Ratio of drug level from tumor to brain of Fischer 344 rat bearing rat 9L cells at 20 uCi, iv after 120 mins; assay type: ADME, organism-based; conditions: in vivo, 2 h
[25] = rat, in vivo, iv, 1 h
[26] = system: Heart; assay: Biodistribution in heart of Fischer 344 rat bearing rat 9L cells at 20 uCi, iv after 30 mins; assay type: ADME, organism-based; conditions: in vivo, 0.5 h; summary of the method: as §1
[27] = system: Liver; assay: Biodistribution in liver of Fischer 344 rat bearing rat 9L cells at 20 uCi, iv after 15 mins; assay type: ADME, organism-based; conditions: in vivo, 0.25 h; summary of the method: as §1
[28] = Biodistribution in testis of Fischer 344 rat bearing rat 9L cells at 20 uCi, iv after 120 mins; assay type: ADME, organism-based; conditions: in vivo, 2 h; summary of the method: as §1
[29] = system: Lung; assay: Biodistribution in lung of Fischer 344 rat bearing rat 9L cells at 20 uCi, iv after 120 mins; assay type: ADME, organism-based; conditions: in vivo, 2 h; summary of the method: as §1
[30] = system: Heart; assay: Biodistribution in heart of Fischer 344 rat bearing rat 9L cells at 20 uCi, iv after 60 mins; assay type: ADME, organism-based; conditions: in vivo, 1 h; summary of the method: as §1
[31] = system: Pancreas; assay: Biodistribution in pancreas of Fischer 344 rat bearing rat 9L cells at 20 uCi, iv after 60 mins; assay type: ADME, organism-based; conditions: in vivo, 1 h; summary of the method: as §1
[32] = system: Kidney; assay: Biodistribution in kidney of Fischer 344 rat bearing rat 9L cells at 20 uCi, iv after 30 mins; assay type: ADME, organism-based; conditions: in vivo, 0.5 h; summary of the method: as §1
[33] = system: Blood; assay: Biodistribution in blood of Fischer 344 rat bearing rat 9L cells at 20 uCi, iv after 30 mins; assay type: ADME, organism-based; conditions: in vivo, 0.5 h; summary of the method: as §1
[34] = system: Spleen; assay: Biodistribution in spleen of Fischer 344 rat bearing rat 9L cells at 20 uCi, iv after 60 mins; assay type: ADME, organism-based; conditions: in vivo, 1 h; summary of the method: as §1
[35] = system: Pancreas; assay: Biodistribution in pancreas of Fischer 344 rat bearing rat 9L cells at 20 uCi, iv after 15 mins; assay type: ADME, organism-based; conditions: in vivo, 0.25 h; summary of the method: as §1
[36] = system: Kidney; assay: Biodistribution in kidney of Fischer 344 rat bearing rat 9L cells at 20 uCi, iv after 15 mins; assay type: ADME, organism-based; conditions: in vivo, 0.25 h; summary of the method: as §1
[37] = system: Lung; assay: Biodistribution in lung of Fischer 344 rat bearing rat 9L cells at 20 uCi, iv after 15 mins; assay type: ADME, organism-based; conditions: in vivo, 0.25 h; summary of the method: as §1
[38] = system: Brain; assay: Biodistribution in brain of Fischer 344 rat bearing rat 9L cells at 20 uCi, iv after 15 mins; conditions: in vivo
[39] = system: Heart; assay: Biodistribution in heart of Fischer 344 rat bearing rat 9L cells at 20 uCi, iv after 15 mins; assay type: ADME, organism-based; conditions: in vivo, 0.25 h; summary of the method: as §1
[40] = system: Muscle tissue; assay: Biodistribution in muscle of Fischer 344 rat bearing rat 9L cells at 20 uCi, iv after 60 mins; assay type: ADME, organism-based; conditions: in vivo, 1 h; summary of the method: as §1
[41] = system: Bone; assay: Biodistribution in bone of Fischer 344 rat bearing rat 9L cells at 20 uCi, iv after 15 mins; assay type: ADME, organism-based, Bone element; conditions: in vivo, 0.25 h; summary of the method: as §1
[42] = system: Brain; assay: Biodistribution in brain of Fischer 344 rat bearing rat 9L cells at 20 uCi, iv after 15 mins; assay type: ADME, organism-based; conditions: in vivo, 0.25 h; summary of the method: as §1
[43] = system: Spleen; assay: Biodistribution in spleen of Fischer 344 rat bearing rat 9L cells at 20 uCi, iv after 120 mins; assay type: ADME, organism-based; conditions: in vivo, 2 h; summary of the method: as §1
[44] = system: Brain; assay: Biodistribution in brain of Fischer 344 rat bearing rat 9L cells at 20 uCi, iv after 30 mins; conditions: in vivo, 0.5 h
[45] = system: Brain; assay: Biodistribution in brain of Fischer 344 rat bearing rat 9L cells at 20 uCi, iv after 30 mins; assay type: ADME, organism-based; conditions: in vivo, 0.5 h; summary of the method: as §1
[46] = rat, in vivo, iv, 1 h; remark: listed apart in the source
[47] = Biodistribution in tumor of Fischer 344 rat bearing rat 9L cells at 20 uCi, iv after 30 mins; assay type: ADME, organism-based, Neoplasm; conditions: in vivo, 0.5 h; summary of the method: as §1
[48] = system: Muscle tissue; assay: Biodistribution in muscle of Fischer 344 rat bearing rat 9L cells at 20 uCi, iv after 15 mins; assay type: ADME, organism-based; conditions: in vivo, 0.25 h; summary of the method: as §1
[49] = system: Kidney; assay: Biodistribution in kidney of Fischer 344 rat bearing rat 9L cells at 20 uCi, iv after 60 mins; assay type: ADME, organism-based; conditions: in vivo, 1 h; summary of the method: as §1

With `CN[C@@](C)(C[18F])C(=O)O.Cl` the Drug uptake [1] was 0.41 % ID/g, the Drug uptake [2] was 0.63 % ID/g and the Drug uptake [3] was 0.15 % ID/g. The Drug uptake [4] was 2.72 % ID/g, the Drug uptake [5] was 0.61 % ID/g and the Drug uptake [6] was 0.22 % ID/g. The Drug uptake [7] was 0.19 % ID/g, the Drug uptake [8] was 0.36 % ID/g and the Drug uptake [9] was 0.57 % ID/g. The Drug uptake [10] was 0.22 % ID/g, the Drug uptake [11] was 3.39 % ID/g and the Drug uptake [12] was 0.23 % ID/g. It also gave a Drug uptake [13] of 0.48 % ID/g, a Drug uptake [14] of 2.45 % ID/g and a Ratio [15] of 58.2. The Drug uptake [16] was 0.44 % ID/g, the Drug uptake [17] was 0.4 % ID/g and the Drug uptake [18] was 0.14 % ID/g. For the same compound, the Drug uptake [19] was 0.51 % ID/g, the Drug uptake [20] was 0.52 % ID/g and the Drug uptake [21] was 0.15 % ID/g. The Drug uptake [22] was 0.24 % ID/g, the Drug uptake [23] was 0.38 % ID/g and the Ratio [24] was 115.4. It also gave a Drug uptake [25] of 2.64 % ID/g, a Drug uptake [26] of 0.23 % ID/g and a Drug uptake [27] of 0.6 % ID/g. It also gave a Drug uptake [28] of 0.16 % ID/g, a Drug uptake [29] of 0.25 % ID/g and a Drug uptake [30] of 0.24 % ID/g. The Drug uptake [31] was 3.41 % ID/g, the Drug uptake [32] was 8.91 % ID/g and the Drug uptake [33] was 0.32 % ID/g. The Drug uptake [34] was 0.59 % ID/g, the Drug uptake [35] was 2.25 % ID/g and the Drug uptake [36] was 9.22 % ID/g. It also gave a Drug uptake [37] of 0.79 % ID/g, a Ratio [38] of 25 and a Drug uptake [39] of 0.55 % ID/g. The Drug uptake [40] was 0.2 % ID/g, the Drug uptake [41] was 0.51 % ID/g and the Drug uptake [42] was 0.06 % ID/g. The Drug uptake [43] was 0.62 % ID/g, the Drug uptake [44] was 0.04 % ID/g and the Drug uptake [45] was 0.04 % ID/g. The Drug uptake [46] was 0.05 % ID/g, the Ratio [47] was 53.2 and the Drug uptake [48] was 0.27 % ID/g. The Drug uptake [49] was 4.44 % ID/g.
